Assay outcomes from PubChem.
TRPC6 act = mouse TRPC6 channel activators, primary screen, cell-based, HEK293, membrane potential dye. Short transient receptor potential channel 6 (Mus musculus), Q61143. HEK293-TRPC6 membrane potential dye fluorescence; hits give high values. B-score at 10 µM. 310,000 tested, 0.13% active. AID 2550, 2010;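 active = B-score of the integrated fluorescence ratio above library mean plus 3 SD, and starting fluorescence ratio within library mean plus 5 SD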;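 also: higher score means more depolarization so channel activation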
TRPC4 act = activators of mouse TRPC4 channel, primary screen, Fluo4 calcium, HEK293 TRPC4beta/mu-opioid cells | Short transient receptor potential channel 4 (Mus musculus), Q9QUQ5 | Fluo4 calcium fluorescence; hits give high values | B-score at 10 µM | 310,000 tested, 0.49% active | AID 2237, 2010;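 active = B-score above 5 SD of library B-scores, and initial fluorescence ratio not above library mean plus 5 SD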;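 also: positive B-score marks a calcium rise read as TRPC4 activation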
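Test system: HEK293 cells stably co-expressing mouse TRPC4beta and mu-opioid receptor | Schedule: Fluo4 dye loading 45 min at room temperature, 110 s recording | Measured by: Kinetic Fluo4 calcium fluorescence, 5 s baseline at 1 Hz | Evaluation: B score of integrated ratio | Controls: Buffer (low) and maximal DAMGO (high)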
TRPC4 inh = inhibitors of mouse TRPC4 channel, primary screen, Fluo4 calcium, HEK293 TRPC4beta/mu-opioid cells. 300,000 tested, 0.39% active. B-score at 10 µM. Short transient receptor potential channel 4 (Mus musculus), Q9QUQ5. DAMGO-evoked Fluo4 calcium flux; hits give low values;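 active = B-score over 3 SD under the library average, no early fluorescence shift, positive overall ratio signal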
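Assay system: HEK293 cells with stable TRPC4beta plus mu-opioid receptor expression. Dosing: single dose. Measured by: Fluo4 Ca2+ flux fluorescence. Also added: DAMGO in two steps, submaximal then maximal. Read-out: B score from integrated Fluo4 fluorescence ratio.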
DNA FID counter = compounds displacing fluorescent DNA intercalator, primary screen, artefact control for HCV NS3 helicase inhibitor project, biochemical, FID fluorescence. inhibition, % at 7.9 µM. DNA fluorescent intercalator displacement. 290,000 tested, 0.17% active; in the data active = inhibition above about 37%;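 also: 0% = vehicle and 100% = reference compound; higher means more ethidium bromide displaced from hairpin DNA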
TRPC6 inh = mouse TRPC6 channel inhibitors, primary screen, cell-based, HEK293, membrane potential dye | AID 2553, 2010 | Short transient receptor potential channel 6 (Mus musculus), Q61143 | B-score at 10 µM | 310,000 tested, 1.1% active | ACh-evoked depolarization; hits give low values;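 active = B-score under library mean minus 3 SD, initial fluorescence not abnormally high, positive integrated signal ratio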;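 also: B-score derived from integrated fluorescence ratio over the kinetic read; more negative B-score means stronger inhibition of depolarization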
TRPC4 PAM = positive allosteric modulators of TRPC4, primary screen, cell-based, mouse TRPC4beta, HEK293 mu-opioid, Fluo-4 calcium; 310,000 tested, 0.42% active; DAMGO EC20, Fluo-4 Ca2+ flux; hits give high values; B-score at 10 µM; Short transient receptor potential channel 4 (Mus musculus), Q9QUQ5;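 active = B-score of calcium response area above 5 SD of library B-scores, with initial fluorescence ratio within 5 SD of library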;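 also: B-score of integrated fluorescence ratio over time as area under calcium response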
Active calls of the source: *. Rows were chosen to be rich in hits. Some 2.3% of all compounds tested hit in one or more screens of this group.

What do the screens show for `COc1ccccc1COc1ccc2c(C)c(CC(=O)O)c(=O)oc2c1C`?
TRPC6 act: inactive; TRPC4 act: inactive; TRPC4 inh: inactive; DNA FID counter: -16; TRPC6 inh: inactive; TRPC4 PAM: inactive

How did CCOc1ccc(S(=O)(=O)N2CCN(CC(O)COc3cccc([N+](=O)[O-])c3)CC2)cc1 (configuration not stated) do in these assays?
TRPC6 act: inactive; TRPC4 act: inactive; TRPC4 inh: inactive; DNA FID counter: -10; TRPC6 inh: inactive; TRPC4 PAM: inactive

What do the screens show for `CCN(CC)CCN1C(=O)c2ccccc2NC1c1ccc(C)cc1` (configuration not stated)?
TRPC6 act: inactive; TRPC4 act: inactive; TRPC4 inh: inactive; DNA FID counter: -9; TRPC6 inh: inactive; TRPC4 PAM: inactive

Results for O=S(=O)(Nc1ccc(F)cc1)c1ccc(NS(=O)(=O)c2cccs2)cc1 ?
TRPC6 act: inactive; TRPC4 act: inactive; TRPC4 inh: inactive; DNA FID counter: 2; TRPC6 inh: inactive; TRPC4 PAM: 11*

Results for Cc1ccccc1OCC(=O)Nc1ccc(N2CCN(C)CC2)c(Cl)c1 ?
TRPC6 act: inactive; TRPC4 act: inactive; TRPC4 inh: inactive; DNA FID counter: 21; TRPC6 inh: inactive; TRPC4 PAM: inactive

How did CC(C)(C)n1cnc2cc(NCc3ccc(Br)cc3)ccc21 do in these assays?
TRPC6 act: inactive; TRPC4 act: inactive; TRPC4 inh: inactive; DNA FID counter: -4; TRPC6 inh: inactive; TRPC4 PAM: 25*

What do the screens show for `Cc1nc2c(-c3ccccc3)c(C)nn2c(C)c1CCC(=O)NCc1ccco1`?
DNA FID counter: -19

What do the screens show for `CN(CCc1ccccn1)S(=O)(=O)c1ccccc1F`?
TRPC6 act: inactive; TRPC4 act: 79*; TRPC4 inh: inactive; DNA FID counter: 3; TRPC6 inh: inactive; TRPC4 PAM: inactive

What do the screens show for `Cc1c(C(=O)N2CCOCC2)c(S(=O)(=O)Nc2ccc(C(C)C)cc2)c(C)n1C`?
TRPC6 act: inactive; TRPC4 act: inactive; TRPC4 inh: inactive; DNA FID counter: -42; TRPC6 inh: inactive; TRPC4 PAM: inactive

What do the screens show for `CCOc1ccc(CSC(=N)N)cc1[N+](=O)[O-]`?
TRPC6 act: inactive; TRPC4 act: 77*; TRPC4 inh: inactive; DNA FID counter: 8; TRPC6 inh: inactive; TRPC4 PAM: inactive

What do the screens show for `CCOc1cc(CN2CCCC(C(=O)c3cccc(C(F)(F)F)c3)C2)ccc1O` (configuration not stated)?
TRPC6 act: inactive; TRPC4 act: inactive; TRPC4 inh: -7*; DNA FID counter: 5; TRPC6 inh: inactive; TRPC4 PAM: inactive

Results for Cc1cccc(/C=N/NC(=O)c2cccc(Cl)c2)n1 ?
TRPC6 act: inactive; TRPC4 act: inactive; TRPC4 inh: inactive; DNA FID counter: -8; TRPC6 inh: inactive; TRPC4 PAM: 21*

What do the screens show for `OC(COc1ccc(Cl)cc1Cl)Cn1ccnc1` (configuration not stated)?
TRPC6 act: inactive; TRPC4 act: inactive; TRPC4 inh: inactive; DNA FID counter: -3; TRPC6 inh: inactive; TRPC4 PAM: inactive

What do the screens show for `C=CCN(C(=O)Cn1nnc2ccccc21)C(C(=O)NCCOC)c1ccc(OC)cc1OC` (configuration not stated)?
TRPC6 act: inactive; TRPC4 act: inactive; TRPC4 inh: inactive; DNA FID counter: -24; TRPC6 inh: inactive; TRPC4 PAM: inactive

What do the screens show for `CCOC(=O)C1(CCc2ccccc2)CCN(Cc2ccn[nH]2)CC1`?
TRPC6 act: inactive; TRPC4 act: inactive; TRPC4 inh: -6*; DNA FID counter: 3; TRPC6 inh: inactive; TRPC4 PAM: inactive
